Where “and” joins values, the source holds several entries; their conditions need not be identical. Identical values can stand only once. Like-named read-outs stand apart in the source and are kept apart here.
How the values were obtained:
human KIAA1363 [1] = biological target: T1, human KIAA1363 (Homo sapiens, UniProt Q6PIU2); format: biochemical; settings: data not shown
T1 sequence (Q6PIU2 1-416 isoform Q6PIU2-2): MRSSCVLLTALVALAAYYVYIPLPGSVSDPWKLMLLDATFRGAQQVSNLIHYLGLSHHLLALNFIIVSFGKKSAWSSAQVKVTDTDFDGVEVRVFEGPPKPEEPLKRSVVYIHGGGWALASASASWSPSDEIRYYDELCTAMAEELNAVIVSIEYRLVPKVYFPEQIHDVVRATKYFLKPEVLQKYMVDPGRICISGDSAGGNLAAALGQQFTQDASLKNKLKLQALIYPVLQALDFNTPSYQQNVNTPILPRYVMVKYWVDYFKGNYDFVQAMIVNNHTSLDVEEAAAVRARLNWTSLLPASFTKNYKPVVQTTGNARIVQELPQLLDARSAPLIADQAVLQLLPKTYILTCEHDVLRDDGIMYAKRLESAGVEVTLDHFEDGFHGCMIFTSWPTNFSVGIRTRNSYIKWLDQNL

recombinant PON1^R192 = recombinant PON1^R192 ref 30; cited from earlier work
recombinant CES1 = recombinant CES1 ref 7; cited from earlier work
human CES1 = biological target: T2, human CES1 (Homo sapiens, UniProt P23141); format: biochemical; settings: for kinact/Ki (bimolecular rate constant): linear fit
T2 sequence (P23141 18-566 isoform P23141-3 limits assumed): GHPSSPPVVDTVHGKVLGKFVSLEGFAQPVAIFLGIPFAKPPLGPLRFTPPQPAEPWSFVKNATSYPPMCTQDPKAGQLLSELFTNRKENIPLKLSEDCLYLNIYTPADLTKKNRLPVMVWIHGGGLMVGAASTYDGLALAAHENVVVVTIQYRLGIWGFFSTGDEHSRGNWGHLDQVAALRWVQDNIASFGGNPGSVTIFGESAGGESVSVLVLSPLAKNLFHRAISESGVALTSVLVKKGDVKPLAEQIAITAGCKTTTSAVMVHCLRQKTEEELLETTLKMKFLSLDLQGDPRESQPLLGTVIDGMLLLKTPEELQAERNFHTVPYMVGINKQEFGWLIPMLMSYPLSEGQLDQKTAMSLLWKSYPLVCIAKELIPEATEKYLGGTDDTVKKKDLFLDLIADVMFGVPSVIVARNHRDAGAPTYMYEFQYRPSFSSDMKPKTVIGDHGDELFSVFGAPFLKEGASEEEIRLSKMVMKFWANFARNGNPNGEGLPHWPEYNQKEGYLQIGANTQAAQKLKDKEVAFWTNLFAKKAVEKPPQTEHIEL
Procedure, shortened: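 Oxon at various concentrations plus 4-MUBA (250 μM) prewarmed 5 min at 37°C. Lysate (0.1 mg/ml final) then starts the reaction. 4-Methylumbelliferone fluorescence ([…]) is followed 45 min, with the mock-lysate signal subtracted. Curves are fit to a single exponential without reactivation to give kobs per concentration. Ki′ is substrate-corrected (Km 227 μM).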

[2] = test system: KIAA1363 in mouse brain membranes; settings: cited from earlier work
[3] = test system: KIAA1363 in mouse brain membranes; settings: 1 nM [3H]-CPO, cited from earlier work
human KIAA1363 [4] = biological target: T1, human KIAA1363; format: biochemical; settings: for kreact (calculated reactivation rate constant): calculated with Eqn. 7 / kinact ratio
recombinant PON1^Q192 = recombinant PON1^Q192 ref 30; cited from earlier work
human KIAA1363 [5] = biological target: T1, human KIAA1363; experiment: Reactivation of oxon-inhibited KIAA1363 activity after 100-fold dilution; format: biochemical; settings: CPO 1 μM 15 min, diluted 100-fold, up to 60 min at 37°C
Procedure, shortened: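 KIAA1363-transfected COS-7 lysate (1 mg/ml protein, 50 mM Tris-HCl pH 7.4) preincubated 15 min at 37°C with 1 μM oxon in ethanol (2% v/v), or ethanol alone as control. Reactions are diluted 1:100 in the same buffer and incubated 60 min at 37°C. Aliquots are taken every 10 min to assay residual 4-MUBA hydrolysis by fluorescence.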

[6] = means of 2–4 independent experiments

SMILES: CCCCCCCC/C=C\CCCCCCCC(=O)Oc1ccc2c(C)cc(=O)oc2c1 [4-methylumbelliferyl oleate]
- hydrolysis by KIAA1363 (human KIAA1363 [1]): could not detect any activity

SMILES: CCOP(=O)(OCC)Oc1nc(Cl)c(Cl)cc1Cl [CPO, O,O′-Diethyl 3,5,6-trichloro-2-pyridyl phosphate]
- catalytic efficiency for hydrolysis of CPO (recombinant PON1^R192): 150000 M⁻¹ s⁻¹
- kinact/Ki (recombinant CES1): ~ 10^7 s^−1M^−1
- kinact/Ki (bimolecular rate constant) (human CES1): 6.7(±4.2) × 10^6 s^−1M^−1
- kinact/Ki (human CES1; representative graph Fig. 6B, assuming Ki ≫ [I]): 2.5 × 10^6 s^−1M^−1
- hydrolysis (turnover) of CPO by KIAA1363 ([2]; 1 nM CPO, 60 min ref 9): 100%
- hydrolysis of CPO by KIAA1363 ([2]; 60 min incubation ref 9): hydrolyzed completely
- hydrolysis of 1 nM [3H]-CPO by brain membranes from wildtype mice ([2]; 60 min incubation ref 10): completely hydrolyzed
- added CPO covalently bound to KIAA1363 ([3]; 5 min ref 10): 48 mol %
- added CPO present as diethylphosphoryl (non-aged) adduct ([3]; 5 min ref 10): 44 mol %
- added CPO present as monoethylphosphoryl (aged) adduct ([3]; 5 min ref 10): 4 mol %
- CPO completely hydrolyzed to trichloropyridinol and diethylphosphate ([3]; 60 min ref 10): 75 mol %
- added CPO as covalent phosphoryl adduct on KIAA1363 ([3]; 60 min ref 10): 25 mol %
- added CPO present as diethylphosphoryl adduct ([3]; 60 min ref 10): 13 mol %
- added CPO present as monoethylphosphoryl adduct ([3]; 60 min ref 10): 12 mol %
- corrected kinact/Ki, fold higher than for PO (human KIAA1363 [4]): ~ 10 fold
- kinact/Ki (corrected bimolecular rate constant) (human KIAA1363 [4]): 4.4(±0.4) × 10^6 s^−1M^−1
- ratio kinact/kreact (phosphorylation/dephosphorylation) (human KIAA1363 [4]): 16
- kreact (calculated reactivation rate constant) (human KIAA1363 [4]): 0.0004 s⁻¹ and 0.00043 ± 0.00019 s⁻¹
- kinact (human KIAA1363 [4]; [6]): 0.0069 ± 0.0007 s⁻¹
- kinact (human KIAA1363 [4]; representative graph Fig. 6A): 0.0062 s⁻¹
- catalytic efficiency for hydrolysis of CPO (recombinant PON1^Q192): 90000 M⁻¹ s⁻¹
- kreact determined by dilution approach (human KIAA1363 [5]): 0.00038 s⁻¹

SMILES: CCOP(=O)(OCC)Oc1ccc([N+](=O)[O-])cc1 [PO, O,O′-diethyl p-nitrophenyl phosphate]
- kinact/Ki (bimolecular rate constant) (human CES1): 1.5 × 10^6 s^−1M^−1
- kinact, fold lower than kinact for CPO (human KIAA1363 [4]): 7.5 fold
- kinact/Ki (corrected bimolecular rate constant) (human KIAA1363 [4]): 0.4 × 10^6 s^−1M^−1
- ratio kinact/kreact (phosphorylation/dephosphorylation) (human KIAA1363 [4]): 3.4
- kreact (calculated reactivation rate constant) (human KIAA1363 [4]): 0.0003 s⁻¹
- kinact (human KIAA1363 [4]; [6]): 0.00092 s⁻¹

SMILES: CCCCCCCC/C=C\CCCCCCCC(=O)O[C@H]1CC[C@@]2(C)C(=CC[C@H]3[C@@H]4CC[C@H]([C@H](C)CCCC(C)C)[C@@]4(C)CC[C@@H]32)C1 [cholesteryl oleate]
- hydrolysis by KIAA1363 (human KIAA1363 [1]): could not detect any activity

From article PMC4727981 (Archives of biochemistry and biophysics, 2015)
